MC4R antag cAMP – blocks human MC4R cAMP signaling; P32245; MC4R-expressing cells, MTII-stimulated cAMP, LANCE TR-FRET; inhibition, % at 6.5 µM; 360,000 compounds, 0.48% hits; AID 540295;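 active means inhibition above its plate's cutoff, the mean of tested wells on that plate plus 3 SD, cut at about 29% in these data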
Target sequence (P32245 whole entry, looked up): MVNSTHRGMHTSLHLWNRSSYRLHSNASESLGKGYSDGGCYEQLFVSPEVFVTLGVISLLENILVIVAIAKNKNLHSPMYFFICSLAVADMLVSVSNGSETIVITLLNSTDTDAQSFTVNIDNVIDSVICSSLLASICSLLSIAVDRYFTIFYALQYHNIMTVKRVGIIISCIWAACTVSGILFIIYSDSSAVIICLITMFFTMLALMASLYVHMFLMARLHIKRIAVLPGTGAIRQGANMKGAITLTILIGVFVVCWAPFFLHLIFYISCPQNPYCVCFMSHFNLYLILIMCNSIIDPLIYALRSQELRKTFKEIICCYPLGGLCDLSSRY
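System: U2OS cells stably expressing human melanocortin 4 receptor (MC4R). Reagent: Melanotan II challenge after compound preincubation. Doses: 6.5 µM. Times: 30-min compound, 1-h challenge, 1-h detection, room temperature. Measured by: TR-FRET with Eu-cAMP and labeled anti-cAMP, 671 nm. Replicates: singlicate.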
ATG4B inh – inhibitors of human ATG4B cysteine protease; 340,000 compounds, 0.51% hits; inhibition, % at 8.33 µM; Q9Y4P1; ATG4B cleavage of LC3-PLA2, NBD-HPC fluorescence, 1 h; in the data active means inhibition above about 40%
MPTP inh – permeability transition pore inhibition; 360,000 compounds, 1.4% hits; inhibition, % at 10 µM; AID 602449; isolated mouse mitochondria, Ca2+ swelling absorbance, 30 min;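 active means inhibition of 50% or more, scaled per plate between neutral and stimulator controls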
MC4R barr agon – agonists of human melanocortin 4 receptor (MC4R) beta-arrestin | activation, % at 8.9 µM | P32245 | AID 540308 | 360,000 compounds, 0.98% hits | U2OS MC4R beta-arrestin complementation, luminescence; percent of melanotan II response, DMSO zero;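 active means activation above a per-plate cutoff, the mean activation of sample wells on that plate plus 3 SD, cut at about 8% in these data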
SMARCA2 act – activators of SMARCA2 function; MG213 cells, MMTV-luciferase reporter, dexamethasone, overnight; activation, % at 9.1 µM; 370,000 compounds, 1% hits; AID 652017; in the data active means activation above about 7.8%
ATG4B conf – ATG4B (human) inhibition, single-dose confirmed | shares compounds with ATG4B inh | 320 compounds, 92% hits | AID 504757 | ATG4B protease fluorescent substrate cleavage assay | inhibition, % at 8.33 µM; in the data active means inhibition above about 39%
PLA2 ctr – PLA2 (human) inhibition in ATG4B counter-screen | 1,600 compounds, 66% hits | purified PLA2, NBD-C6-HPC fluorescence, 45 min | shares compounds with ATG4B inh | AID 588402 | inhibition, % at 8.33 µM; in the data active means inhibition above about 50%
Target sequence (P04054 whole entry, looked up): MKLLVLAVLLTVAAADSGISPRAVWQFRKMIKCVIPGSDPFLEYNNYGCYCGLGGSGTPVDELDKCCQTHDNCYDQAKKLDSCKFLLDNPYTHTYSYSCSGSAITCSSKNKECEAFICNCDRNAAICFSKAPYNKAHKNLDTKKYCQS
cAMP nonselect – U2OS forskolin cAMP inhibition counter-screen; parental U2OS, LANCE TR-FRET; shares compounds with MC4R antag cAMP; inhibition, % at 6.5 µM; 1,600 compounds, 26% hits;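 active means mean inhibition over triplicates above the low-control well mean plus 3 SD, set per campaign, cut at about 13% in these data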;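 further: signal is single emission at 671 nm which falls as cellular cAMP rises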
MC4R cAMP antag – human MC4R cAMP antagonism confirmation | shares compounds with MC4R antag cAMP | MC4R-expressing cells, MTII-stimulated cAMP, TR-FRET | inhibition, % at 6.5 µM | 1,600 compounds, 27% hits; in the data active means inhibition above about 29%
Rh123 counter – mitochondrial membrane potential, counter-screen | shares compounds with MPTP inh | isolated mitochondria, Rhodamine 123 fluorescence | inhibition, % at 10 µM | 5,000 compounds, 78% hits | AID 624504; in the data active means inhibition above about 22%
SMARCA2 act conf – SMARCA2 activation, confirmation screen. shares compounds with SMARCA2 act. MG213 cells, MMTV-luciferase with dexamethasone, luminescence, overnight; MG213 cells expressing E1A, Rb sequestered; DMSO wells 0%, reference activator 100%. activation, % at 9.1 µM. 3,500 compounds, 30% hits;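 active means activation above its plate's cutoff, the mean activation of tested wells plus 3 SD, cut at about 7.9% in these data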
VP16 Luc act – GAL4-VP16 reporter activation counter-screen; shares compounds with SMARCA2 act; HEK293 GAL4-VP16 pG5luc reporter, luciferase luminescence; scaled: DMSO wells 0%, SAHA wells 100%; activation, % at 9.1 µM; 3,500 compounds, 41% hits;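 active means activation above the solvent-only control well mean plus 3 SD, averaged across control plates, cut at about 5.2% in these data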
Each line names hits and unclear results; the compound was inactive in the other large screens (follow-up assays come after a bar, where shown). Only some compounds are listed: those with a hit (about 4.1% of all), similar ones and a draw of the others.

Cc1ccc2nc(-c3ccc(NC(=S)NC(=O)C(C)C)cc3)sc2c1	MC4R antag cAMP 47 | cAMP nonselect inactive | MC4R cAMP antag inactive
COc1ccc(/C=C2\CC3(OC(=O)C4CCCC4)CCCN2C3)cc1 (stereo not given)	none (no result: MC4R antag cAMP, ATG4B inh, MPTP inh, MC4R barr agon)
CCCCOc1ccc(C(NC(=O)OCC)NC(=O)OCC)cc1	MC4R antag cAMP 28.6 | cAMP nonselect inactive | MC4R cAMP antag inactive
COc1ccc2[nH]c3c(c2c1)CCN[C@]31C(=O)N(C)c2ccc(Br)cc21	none (no result: MC4R antag cAMP, ATG4B inh, MPTP inh, MC4R barr agon)
CCCCNc1nc(N)nc(-c2cc(Cl)ccc2O)n1	ATG4B inh 45.8, SMARCA2 act 17.4 | PLA2 ctr 50.3 | SMARCA2 act conf 13.5 | VP16 Luc act 13.2
CN(C)CCCN1C(=O)C(O)=C(C(=O)c2cc3ccccc3o2)C1c1ccccc1 (stereo not given)	none
Nc1ncc(Br)cc1S(=O)(=O)Nc1cc(C(F)(F)F)cc(C(F)(F)F)c1	ATG4B inh 57.0, MPTP inh 85.1 | ATG4B conf 56.4 | PLA2 ctr inactive | Rh123 counter 84.6
CCOc1ccc(N(CC(=O)Nc2c(C)n(C)n(-c3ccccc3)c2=O)S(=O)(=O)c2ccc3c(c2)N(C(=O)C2CCC2)CC3)cc1	none (no result: MC4R antag cAMP, ATG4B inh, MPTP inh, MC4R barr agon)
CC(=NN1CCN(c2ccccn2)CC1)c1ccccc1O	none (no result: MC4R antag cAMP, ATG4B inh, MPTP inh, MC4R barr agon)
Nc1c(C=C2C=CC(=O)C=C2)c(=O)nc2snc(SCc3ccccc3)n12	ATG4B inh 40.4, MPTP inh 65.9 | ATG4B conf 76.3 | PLA2 ctr inactive | Rh123 counter 59.3
O=C(O)c1cccc2c1C(=O)c1ccc(N3CCN(Cc4ccc5c(c4)OCO5)CC3)cc1S2(=O)=O	MC4R antag cAMP 33 (no result: ATG4B inh) | cAMP nonselect inactive | MC4R cAMP antag inactive
C[C@@H]1CCN(C2CC2)S(=O)(=O)c2c(cccc2N2CC[C@H](O)C2)O1	none (no result: MC4R antag cAMP, ATG4B inh, MPTP inh, MC4R barr agon)
O=S(=O)(Nc1nc(-c2sccc2Cl)cs1)c1cc(Cl)ccc1Cl	ATG4B inh 87.9, MPTP inh 77.6 (no result: SMARCA2 act) | PLA2 ctr 76.7 | Rh123 counter 50.8
COc1ccc(NC(=O)CN2C(=O)C(C)SC(C)C2=O)cc1 (stereo not given)	MC4R antag cAMP 31 | cAMP nonselect inactive | MC4R cAMP antag inactive
O=C1/C(=C\c2cc([N+](=O)[O-])ccc2O)SC(=S)N1Cc1ccc(Cl)cc1	ATG4B inh 51.7, MPTP inh 52.1 | PLA2 ctr 50.5 | Rh123 counter inactive
CC(=O)c1ccc(N2CCN(c3ccc(S(=O)(=O)NCCN(C)C)cc3[N+](=O)[O-])CC2)cc1	none
CC(C)(C)c1ccc(-c2nnc(SCC(=O)c3ccc4ccccc4c3)n2-c2ccc(Cl)cc2)cc1	none (no result: MC4R antag cAMP, ATG4B inh, MPTP inh, MC4R barr agon)
O=C(Nc1ccc2c(c1)OCCO2)C(=O)c1c[nH]c2ccccc12	none
O=C1/C(=C\c2cccc(O)c2O)SC(=S)N1Cc1ccccc1	ATG4B inh 74.0, MPTP inh 91.6 | PLA2 ctr 88.7 | Rh123 counter 45.8
Cc1ccccc1NC(=O)N(C)[C@H]1C[C@H]2c3[nH]c4c(-c5ccc6c(c5)OCO6)cccc4c3CCN2C[C@H]1[C@H](C)O	none (no result: MC4R antag cAMP, ATG4B inh, MPTP inh, MC4R barr agon)
CNc1cnn(-c2ccccc2)c(=O)c1Cl	none
CC1CCCC(NC(=O)CSc2ccc(F)cc2)C1C (stereo not given)	MC4R antag cAMP 32.2 | cAMP nonselect inactive | MC4R cAMP antag inactive
c1coc(CNc2nc(-c3ccncc3)cs2)c1	none
CCOC(=O)c1ccc2ncc(C(=O)OCC)c(Nc3ccc(N4CCOCC4)cc3)c2c1	MC4R antag cAMP 47.6 | cAMP nonselect inactive | MC4R cAMP antag 48.1
CCC(OC(=O)CNS(=O)(=O)c1ccccc1)C(=O)c1ccccc1 (stereo not given)	MC4R antag cAMP 37 | cAMP nonselect 17 | MC4R cAMP antag 31
C[C@@H]1C=CCCO[C@]12C(=O)Nc1ccccc12	none (no result: MC4R antag cAMP, ATG4B inh, MPTP inh, MC4R barr agon)
CN(Cc1cn(Cc2ccccc2)nn1)S(=O)(=O)c1ccc(F)cc1Br	none (no result: MC4R antag cAMP, ATG4B inh, MPTP inh, MC4R barr agon)
Cc1ccc(/C(=N/Nc2nc3ccccc3s2)C2=C(O)c3ccccc3C2=O)cc1	ATG4B inh 45.0, MPTP inh 89.6 | PLA2 ctr 65.0 | Rh123 counter 70.6
CN(C)CCNc1cnn(-c2ccccc2)c(=O)c1Cl	MC4R antag cAMP 29 | cAMP nonselect inactive | MC4R cAMP antag inactive
C=CCN1C(=O)[C@H](CC(=O)NCC23CC4CC(CC(C4)C2)C3)[C@@]2(C(=O)OCC)CCCC=C12	none (no result: MC4R antag cAMP, ATG4B inh, MPTP inh, MC4R barr agon)
COc1ccc(Cn2c(O)c(C=Nc3ccccc3C(=O)O)c3ccccc3c2=O)cc1	MC4R antag cAMP 31.9 | cAMP nonselect inactive | MC4R cAMP antag inactive
CC(/C=C1\SC(=S)N(NS(=O)(=O)c2ccc(C)cc2)C1=O)=C\c1ccccc1	ATG4B inh 62.1, MPTP inh 53.6 | PLA2 ctr 71.8 | Rh123 counter 40.7
CCc1nc2ccc(C(=O)NCc3ccc4c(c3)OCO4)cn2c1N(CCC(C)C)CCN(C)C	MC4R antag cAMP 31 (no result: ATG4B inh) | cAMP nonselect inactive | MC4R cAMP antag 47
CCOC(=O)c1ccc(NC(=O)CN2C(=O)C(C)SC(C)C2=O)cc1 (stereo not given)	none
Cc1nn(-c2cccc(C(F)(F)F)c2)c(Cl)c1/C=N/Nc1cccc(C(=O)O)c1	ATG4B inh 56.8, SMARCA2 act 12.5 | PLA2 ctr 66.7 | SMARCA2 act conf 10.0 | VP16 Luc act 15.5
S=C(NCCSCc1c(Cl)cccc1Cl)Nc1ccccc1	ATG4B inh 45.5, MPTP inh 79.3 | PLA2 ctr 50.3 | Rh123 counter 86.2
N#Cc1c(NC(=S)NC(=O)C2CCCC2)sc2c1CCCCC2	ATG4B inh 73.9, SMARCA2 act 13.1 | PLA2 ctr inactive | SMARCA2 act conf inactive | VP16 Luc act inactive

Screening data from PubChem BioAssay.
